Measured values from ChEMBL document CHEMBL1125034, “Design and synthesis of 4H-3,1-benzoxazin-4-ones as potent alternate substrate inhibitors of human leukocyte elastase” (J Med Chem, 1990).
pKi: −log10 of the molar value.

Key:
[1] = biological target: T1, Neutrophil elastase (Homo sapiens) (UniProt P08246); test: Component acylation rate constant for interaction with human leukocyte elastase
T1 sequence (whole entry): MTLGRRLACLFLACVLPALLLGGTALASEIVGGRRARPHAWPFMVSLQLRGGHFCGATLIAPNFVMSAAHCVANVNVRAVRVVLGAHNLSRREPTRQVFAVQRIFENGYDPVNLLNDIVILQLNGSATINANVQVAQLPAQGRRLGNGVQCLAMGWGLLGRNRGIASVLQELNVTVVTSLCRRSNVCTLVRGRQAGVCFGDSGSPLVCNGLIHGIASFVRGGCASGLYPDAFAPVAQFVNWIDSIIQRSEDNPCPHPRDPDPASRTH

[2] = Partition coefficient (logD7.4); format: physicochemical; settings: octanol/water, pH 7.4
[3] = biological target: T1, Neutrophil elastase (Homo sapiens); test: Component deacylation rate constant for interaction with human leukocyte elastase
[4] = biological target: T2, Neutrophil elastase (Homo sapiens, UniProt P08246); test: Inhibition of human leukocyte elastase
T2 sequence (P08246 whole entry): T1 sequence (whole entry)

[5] = Alkaline hydrolysis rate of the compound; format: ADME
In short: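 Alkaline hydrolysis rate constants measured at several pH values at 25 °C. Loss of the long-wavelength UV chromophore (λmax typically 300-345 nm) was followed by spectrophotometer.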

Log kon [1]	logD [2]	Log koff [3]	pKi [4]	Log kOH- [5]	Compound
4.58	3.2	-2.85	7.43	1.32	COC(=O)[C@@H](CC(C)C)Nc1nc2ccccc2c(=O)o1
3.05	3.2	-2.72	5.77	1.15	O=c1oc(NCCc2ccccc2)nc2ccccc12
4			5.02	1.79	O=c1oc(-c2ccccc2)nc2ccccc12
3.41		-4.82	8.23	-0.23	Cc1cc(C)c2c(=O)oc(NC(C)C)nc2c1
4.04	0.8	-3.64	7.68	1.26	CC(C)C[C@H](NC(=O)[C@@H]1CCCN1c1nc2ccccc2c(=O)o1)C(=O)NCC(N)=O
7		-2.33	9.33	2.5	CCOc1nc2cccc(C(Br)Br)c2c(=O)o1
2.01		-3.89	5.90	-1.61	Cc1cc(N(C)C)cc2nc(NC(C)C)oc(=O)c12
4.38		-1.62	6.00		CCc1cccc2c(=O)oc(NC(C)C)nc12
2.59	3.9	-2.5	5.09	1.57	O=c1oc(/C=C/c2ccccc2)nc2ccccc12
6.3			7.55	2.01	CCSc1nc2c(C)cccc2c(=O)o1
4			5.84	2.24	CCSc1nc2ccc(NC(C)=O)cc2c(=O)o1
4.77	2.4	-2.51		1.21	CC(C)Nc1nc2ccccc2c(=O)o1
2.18		-3.01	5.19	0.68	CC(C)CN(CC(C)C)c1nc2ccccc2c(=O)o1
4.32		-2.86	7.18	1.32	COC(=O)C(CC(C)C)Nc1nc2ccccc2c(=O)o1 (stereo not given)
	3.2		6.74	0.69	CCc1ccc2c(=O)oc(NC(C)C)nc2c1
3.3			5.10	2.61	Cc1nc2c(N)cccc2c(=O)o1
5.49		-4.15	9.64	1.17	CCCc1cccc2nc(OCC)oc(=O)c12
2.81		-3.74	6.55	-2	CCCc1cc(N(C)C)cc2nc(NC(C)C)oc(=O)c12
	2.9		7.51	2.75	Cc1cccc2nc(C(F)(F)C(F)(F)C(F)(F)F)oc(=O)c12
3.36	3.2	-3.41	6.77	1.13	COC(=O)[C@H](CC(C)C)Nc1nc2ccccc2c(=O)o1
	2.7		8.00	-0.54	CCOc1nc2cc(N)cc(CC)c2c(=O)o1
3.41		-2.65	6.06	1.31	CCOC(=O)[C@H](C)Nc1nc2ccccc2c(=O)o1

Log kon [1]	logD [2]	Log koff [3]	pKi [4]	Log kOH- [5]	Compound
	2.1		5.13	1.18	Cc1nc2c(C)cccc2c(=O)o1
5			5.92	1.1	CCSc1nc2cc(OC)c(OC)cc2c(=O)o1
	1.2		6.83	0.92	CC(=O)Nc1ccc2c(=O)oc(NC(C)C)nc2c1
2.43		-2.91	5.34	-0.57	CCCCN(CCCC)c1nc2ccccc2c(=O)o1
3.76		-1.91	5.67	0.96	COc1cc2nc(SCc3ccccc3)oc(=O)c2cc1OC
	2.8		5.14	2.19	Cc1nc2cc3ccccc3cc2c(=O)o1
3.85		-4.95	8.80		Cc1cccc2nc(OCC(C)C)oc(=O)c12
	1.8		4.46	1.36	Cc1ccc2nc(C)oc(=O)c2c1
5.4		-3.45	8.85	1.9	CSc1nc2cccc(C)c2c(=O)o1
2.05		-4.13	6.18		CCC(C)CNc1nc2cccc(C)c2c(=O)o1 (stereo not given)
3.08		-3.42	6.50	1.26	NC(=O)[C@H](Cc1ccccc1)Nc1nc2ccccc2c(=O)o1
4.32		-3.1	7.42	-0.42	COc1cc(C)c2c(=O)oc(NC(C)C)nc2c1
	3		8.09	2.19	CCSc1nc2ccccc2c(=O)o1
	2		5.91	1.36	Nc1ccc(CNc2nc3ccccc3c(=O)o2)cc1
4.75		-3.47			CCCNc1nc2cccc(C)c2c(=O)o1
2.24		-2.88	5.12	1.86	CC(=O)NCc1nc2ccccc2c(=O)o1
3.84		-2.12	5.96	1.31	COc1cc2nc(SCc3c[nH]cn3)oc(=O)c2cc1OC
4.16	1.2	-3.27	7.43	1.23	NC(=O)[C@H](Cc1ccccc1)NC(=O)[C@@H]1CCCN1c1nc2ccccc2c(=O)o1
	1.3		5.32	1.69	Cc1nc2ccccc2c(=O)o1
5.11	2.9	-2.43	7.54	3.14	Cc1cccc2nc(C(F)(F)F)oc(=O)c12
	0.4		6.62	1.21	NC(=O)[C@@H]1CCCN1c1nc2ccccc2c(=O)o1
3.45	1.7	-2.74	6.19	-0.44	CCCCNc1nc2cc(N)ccc2c(=O)o1

Log kon [1]	logD [2]	Log koff [3]	pKi [4]	Log kOH- [5]	Compound
4.18	1	-3.49	7.67	1.27	CC(C)C[C@H](NC(=O)C1CCCN1c1nc2ccccc2c(=O)o1)C(N)=O (stereo not given in full)
	3.1		3.80	0.41	COc1cccc2nc(Nc3ccccc3)oc(=O)c12
	1.6		6.94	-1.08	CCc1cc(N)cc2nc(N3CCCC3C(=O)N[C@@H](CC(C)C)C(N)=O)oc(=O)c12 (stereo not given in full)
	2.6		7.56	1.39	COC(=O)[C@H](Nc1nc2ccccc2c(=O)o1)c1ccccc1
	2.8		6.02	1.12	O=c1oc(NCc2ccccc2)nc2ccccc12
3		-3.32	6.32	-0.74	CC(C)Nc1nc2cc(N(C)C)ccc2c(=O)o1
4.3			5.59		CC(C)Cc1nc2ccccc2c(=O)o1
5.11	3.8	-3.27		0.38	CCCCNc1nc2cccc(CC)c2c(=O)o1
	2.6		7.33	1.39	COC(=O)C(Nc1nc2ccccc2c(=O)o1)c1ccccc1 (stereo not given)
6.18	3.6	-2.85	9.03	1.58	CCSc1nc2cccc(C)c2c(=O)o1
3.89		-2.25	6.14		CCC(CC)Nc1nc2cccc(C)c2c(=O)o1
4			6.27	3.09	Cc1cccc2c(=O)oc(C(F)(F)F)nc12
5.54		-4.18	9.72	1.41	C/C=C/c1cccc2nc(OCC)oc(=O)c12
3.7		-2.43	6.13		CCCC(C)Nc1nc2cccc(C)c2c(=O)o1 (stereo not given)
	1.6		7.77	-1.26	CCc1cc(N)cc2nc(NC(C)C)oc(=O)c12
	1.9		6.77	3.52	O=c1oc(C(F)(F)F)nc2ccccc12
3.69	2.3	-0.82		0.54	CNc1nc2cccc(C)c2c(=O)o1
3.28	0.3	-3.07	6.35	1.28	COC(=O)[C@H](Cc1ccc(O)cc1)Nc1nc2ccccc2c(=O)o1
3.46		-4.85	8.31	-0.1	CCOc1nc2cc(N(C)C)ccc2c(=O)o1
	-0.3		6.26	1.3	CC(C)NC(=O)[C@H](CCC(N)=O)Nc1nc2ccccc2c(=O)o1
2.36		-4.75	7.11	-1.09	Cc1cc(N)cc2nc(NC(C)C)oc(=O)c12
4.1		-1.77	5.87	0.39	CCCNC(=O)Nc1ccc2c(=O)oc(NC(C)C)nc2c1

Compound	Log kon [1]	logD [2]	Log koff [3]	pKi [4]	Log kOH- [5]
O=C(c1nc2ccccc2c(=O)o1)[C@@H]1CCCN1	2.95		-3	5.95	1.69
